From ChEMBL document CHEMBL2311523, “Identification of novel chromenone derivatives as interleukin-5 inhibitors” (Eur J Med Chem, 2013) come the findings set out here.

For orientation: inhibition means the change of the read-out against control, counted positive when it falls. Read a high inhibition as a strong effect. The term IC50 denotes the concentration that gives 50% inhibition.

Test [1] deals with T1, Interleukin-5 (Mus musculus) (UniProt P04401).
T1 sequence (whole entry): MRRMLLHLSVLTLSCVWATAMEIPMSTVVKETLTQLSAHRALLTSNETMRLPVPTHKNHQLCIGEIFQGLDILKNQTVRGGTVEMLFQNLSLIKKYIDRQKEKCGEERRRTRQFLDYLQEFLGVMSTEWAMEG
Briefly: Inhibition of IL-5 in mouse pro-B Y16 cells at 30 uM after 48 hrs by WST1 assay. Format: cell-based. The gist of the method: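 IL-5-dependent mouse pro-B Y16 cells were stimulated with 3 units/mL mIL-5 and incubated 48 h with or without compound. Cell metabolism was read by WST-1 tetrazolium reduction as an index of IL-5-driven proliferation.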
(In general: Formazan colour is commonly taken as a measure of viable cells.)

Test [2] is described as follows: Inhibition of IL-5 in mouse pro-B Y16 cells after 48 hrs by WST1 assay.

The molecule `Cc1ccc(C(O)/C=C/c2coc3cccc(OCC4CCCCC4)c3c2=O)cc1` (racemic) displayed an inhibition in test [1] of 93.2%.

Regarding `O=c1c(/C=C/C(O)c2ccc(C(F)(F)F)cc2)coc2cccc(OCC3CCCCC3)c12` (racemic), the inhibition in test [1] worked out at 92.7%.

In test [1], `O=C(/C=C/c1coc2cccc(OCC3CCCCC3)c2c1=O)c1ccccc1` had an inhibition of 17.2%. Same read-out and setting: then `O=C(/C=C/c1coc2cccc(OCC3CCCCC3)c2c1=O)c1ccc(Cl)cc1`, with 46.3%; and `CC(C)(C)c1ccc(C(O)/C=C/c2coc3cccc(OCC4CCCCC4)c3c2=O)cc1` (racemic), with 15.7%.

`Cc1ccc(C(=O)/C=C/c2coc3cccc(OCC4CCCCC4)c3c2=O)cc1`: the inhibition in test [1] was 57.5%. With `COc1cccc2occ(/C=C/C(O)c3ccc(O)cc3)c(=O)c12` (racemic), in test [1], the inhibition was 21.3%. `O=c1c(/C=C/C(O)c2ccc([N+](=O)[O-])cc2)coc2cccc(OCC3CCCCC3)c12` (racemic) had an inhibition in test [1] of 93.8%.

In test [1], `O=C(/C=C/c1coc2cccc(OCC3CCCCC3)c2c1=O)c1ccc([N+](=O)[O-])cc1` came in with an inhibition of 11.8%.

Regarding `N#Cc1ccc(C(=O)/C=C/c2coc3cccc(OCC4CCCCC4)c3c2=O)cc1`, in test [1], the inhibition stood at 9.2%. The same measure, in the same setting: the same measure for `O=C(/C=C/c1coc2cccc(OCC3CCCCC3)c2c1=O)c1ccc(O)cc1`: 99%.

`O=c1c(/C=C/C(O)c2ccc(F)cc2)coc2cccc(OCC3CCCCC3)c12` (racemic) yielded an inhibition in test [1] of 93.2%. In the case of `CC(C)COc1cccc2occ(/C=C/C(O)c3ccc(O)cc3)c(=O)c12` (racemic), the inhibition in test [1] is 20.6%. Still for that read-out and setting: then `CC(C)COc1cccc2occ(/C=C/C(=O)c3ccc(O)cc3)c(=O)c12`, with 87.5%; and `COc1ccc(C(=O)/C=C/c2coc3cccc(OCC4CCCCC4)c3c2=O)cc1`, with 9.3%. The molecule `O=C(/C=C/c1coc2cccc(OCC3CCCCC3)c2c1=O)c1ccc(F)cc1` registered an inhibition in test [1] of 15.4%. For the molecule `N#Cc1ccc(C(O)/C=C/c2coc3cccc(OCC4CCCCC4)c3c2=O)cc1` (racemic), in test [1], the inhibition came out at 94.4%. Same read-out and setting: then `O=c1c(/C=C/C(O)c2ccccc2)coc2cccc(OCC3CCCCC3)c12` (racemic), with 93.9%; and `O=c1c(/C=C/C(O)c2ccc(O)cc2)coc2cccc(OCC3CCCCC3)c12` (racemic), with 92.7%. For `O=c1c(/C=C/C(O)c2ccc(Cl)cc2)coc2cccc(OCC3CCCCC3)c12` (racemic), the inhibition in test [1] came out at 93.5%. Molecule `COc1ccc(C(O)/C=C/c2coc3cccc(OCC4CCCCC4)c3c2=O)cc1` (racemic) gave an inhibition in test [1] of 93.6%. As for `CC(C)(C)c1ccc(C(=O)/C=C/c2coc3cccc(OCC4CCCCC4)c3c2=O)cc1`, in test [1], the inhibition was determined as 99.2%. Still for that read-out and setting: then `COc1cccc2occ(/C=C/C(=O)c3ccc(O)cc3)c(=O)c12`, with 32.3%; and `O=C(/C=C/c1coc2cccc(OCC3CCCCC3)c2c1=O)c1ccc(C(F)(F)F)cc1`, with 42.7%. With `O=c1c(-c2ccc(O)cc2)coc2cccc(OCC3CCCCC3)c12`, in test [2], the concentration for half-maximal inhibition (IC50) turned out to be 5.8 µM.
